ChEMBL document CHEMBL4257459, “Synergistic antifungal effect of cyclized chalcone derivatives and fluconazole against Candida albicans” (2017)
Values after ≈ are worked out from the molar mass of the structure shown.

Legend:
Candida albicans [1] = assay: Antifungal activity against fluconazole susceptible Candida albicans 0079gr by CLSI protocol based broth microdilution method; format: functional
Method in brief: (§1)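 Clinical isolates and control strain subcultured at least twice on TSA, 37 °C, 48 h. MICs by CLSI M27-A3 broth microdilution; compounds dissolved in DMSO to 2000 μg mL–1 stock. Fluconazole positive control, culture, media and DMSO vehicle controls in each run. Duplicate experiments; MIC in μg mL–1.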

Candida albicans [2] = assay: Antifungal activity against fluconazole susceptible Candida albicans 002B1 in presence of fluconazole by CLSI protocol based broth microdilution method; format: functional
Candida albicans [3] = assay: Inhibition of ABC efflux pumps in fluconazole resistant Candida albicans A171 assessed as reduction in energy-dependent rhodamine 6G efflux in presence of 0.1 M glucose after 25 mins by fluorescence assay relative to control
Method in brief: (§2)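 Cells grown in TSB at 37 °C for 8 h, washed, resuspended in glucose-free PBS at 1 × 10^8 cells. De-energized 45 min with 5 mM deoxyglucose plus 5 mM dinitrophenol. […] Washed, sampled 5–25 min, then 0.1 M glucose added. Absorbance 527 nm, R6G from standard curve.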

Candida albicans [4] = assay: Inhibition of ABC efflux pumps in fluconazole resistant Candida albicans 167-2 assessed as reduction in energy-dependent rhodamine 6G efflux in presence of 0.1 M glucose after 25 mins […] relative to control
Candida albicans [5] = assay: Inhibition of ABC efflux pumps in fluconazole susceptible Candida albicans 002B1 assessed as reduction in energy-dependent rhodamine 6G efflux in presence of 0.1 M glucose after 25 mins […] relative to control
Candida albicans [6] = assay: Antifungal activity against fluconazole susceptible Candida albicans 003gr by CLSI protocol based broth microdilution method; format: functional; method in brief: as §1
Candida albicans [7] = assay: Antifungal activity against fluconazole resistant Candida albicans 167-1 by CLSI protocol based broth microdilution method; format: functional
Method in brief: (§3)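 Broth microdilution per CLSI M27-A3 against clinical C. albicans isolates. Strains sub-cultured at least twice on Tryptone Soya Agar, 37 °C, 48 h. Compounds dissolved in DMSO at 2000 μg mL–1 stock. Fluconazole positive control, plus culture, media and vehicle controls. Run in duplicate; MIC in μg mL–1.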

Candida albicans [8] = assay: Inhibition of ABC efflux pumps in fluconazole resistant Candida albicans 167-1 assessed as reduction in energy-dependent rhodamine 6G efflux in presence of 0.1 M glucose after 25 mins […] relative to control
Candida albicans [9] = assay: Inhibition of ABC efflux pumps in fluconazole susceptible Candida albicans 004B1 assessed as reduction in energy-dependent rhodamine 6G efflux in presence of 0.1 M glucose after 25 mins by fluorescence assay relative to control; method in brief: as §2
Candida albicans [10] = assay: Antifungal activity against fluconazole resistant Candida albicans A171 in presence of fluconazole by CLSI protocol based broth microdilution method; format: functional
Method in brief: (§4)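 Checkerboard-style combination with fluconazole at a 1 : 1 ratio, over concentrations 2–4 fold below each agent's MIC alone, by CLSI broth microdilution. Fractional inhibitory concentration index calculated and interpreted as synergy (<0.5), additive (0.5–1), indifferent or antagonistic.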

Candida albicans [11] = assay: Antifungal activity against Candida albicans ATCC 90028 by CLSI protocol based broth microdilution method; format: functional; method in brief: as §1
Candida albicans [12] = assay: Antifungal activity against fluconazole susceptible Candida albicans 004B1 in presence of fluconazole by CLSI protocol based broth microdilution method; format: functional
Candida albicans [13] = assay: Inhibition of ABC efflux pumps in fluconazole susceptible Candida albicans 0079gr assessed as reduction in energy-dependent rhodamine 6G efflux in presence of 0.1 M glucose after 25 mins by fluorescence assay relative to control; method in brief: as §2
Candida albicans [14] = assay: Antifungal activity against fluconazole susceptible Candida albicans 0072gr by CLSI protocol based broth microdilution method; format: functional; method in brief: as §1
Candida albicans [15] = assay: Antifungal activity against fluconazole susceptible Candida albicans 003gr in presence of fluconazole by CLSI protocol based broth microdilution method; format: functional
Candida albicans [16] = assay: Antifungal activity against fluconazole resistant Candida albicans 167-1 in presence of fluconazole by CLSI protocol based broth microdilution method; format: functional; method in brief: as §4
Candida albicans [17] = assay: Antifungal activity against fluconazole resistant Candida albicans 167-2 in presence of fluconazole by CLSI protocol based broth microdilution method; format: functional; method in brief: as §4
Candida albicans [18] = assay: Antifungal activity against fluconazole susceptible Candida albicans 004gr in presence of fluconazole by CLSI protocol based broth microdilution method; format: functional
Candida albicans [19] = assay: Inhibition of ergosterol biosynthesis in fluconazole susceptible Candida albicans ATCC 90028 at 0.5 to 1 times MIC relative to control; format: functional
Method in brief: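 ATCC90028 grown in 50 ml TSB with MIC and ½ MIC of compound; untreated and 8 μg mL–1 fluconazole controls. Sterols extracted by alcoholic KOH method and spectrophotometrically scanned; ergosterol % calculated from A281.5 and A230 (E values 290 and 518) with dilution factor, per pellet weight.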

Candida albicans [20] = assay: Antifungal activity against fluconazole susceptible Candida albicans 004B1 by CLSI protocol based broth microdilution method; format: functional; method in brief: as §1
Candida albicans [21] = assay: Antifungal activity against fluconazole resistant Candida albicans 167-2 by CLSI protocol based broth microdilution method; format: functional; method in brief: as §3
Candida albicans [22] = assay: Inhibition of ergosterol biosynthesis in fluconazole resistant Candida albicans A171 at 0.5 to 1 times MIC relative to control; format: functional
Method in brief: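 Total sterols quantified by alcoholic KOH extraction in cells grown in 50 ml TSB with compounds at MIC and ½ MIC; untreated and 8 μg mL–1 fluconazole controls. Spectral scan; ergosterol content from A281.5 and A230 absorbances, dilution factor and pellet weight, correcting for 24(28) DHE.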

Candida albicans [23] = assay: Antifungal activity against fluconazole susceptible Candida albicans 0072gr in presence of fluconazole by CLSI protocol based broth microdilution method; format: functional
Candida albicans [24] = assay: Antifungal activity against fluconazole susceptible Candida albicans 0079gr in presence of fluconazole by CLSI protocol based broth microdilution method; format: functional
Candida albicans [25] = assay: Antifungal activity against fluconazole susceptible Candida albicans 004gr by CLSI protocol based broth microdilution method; format: functional; method in brief: as §1
Candida albicans [26] = assay: Inhibition of ABC efflux pumps in fluconazole susceptible Candida albicans 004gr assessed as reduction in energy-dependent rhodamine 6G efflux in presence of 0.1 M glucose after 25 mins by fluorescence assay relative to control; method in brief: as §2
Candida albicans [27] = assay: Down regulation of ERG11 gene expression in fluconazole susceptible Candida albicans ATCC 90028 at MIC after 2 hrs by qRT PCR analysis relative to control; format: functional
Method in brief: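 Cells exposed to compound at MIC for 2 h; total RNA isolated, cDNA synthesised, ERG11 measured by real-time qPCR with ACT1 as endogenous control. Triplicate independent experiments; mean ± standard deviation.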

Candida albicans [28] = assay: Antifungal activity against fluconazole susceptible Candida albicans 002B1 by CLSI protocol based broth microdilution method; format: functional; method in brief: as §1
Candida albicans [29] = assay: Down regulation of ERG11 gene expression in fluconazole resistant Candida albicans A171 at MIC after 2 hrs by qRT PCR analysis relative to control; format: functional
Method in brief: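 Cells exposed 2 h to test agents at MIC. Total RNA isolated, cDNA synthesized, qPCR for ERG11 with ACT1 as endogenous control. Triplicate independent experiments, reported as mean ± standard deviation.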

Candida albicans [30] = assay: Inhibition of ABC efflux pumps in fluconazole susceptible Candida albicans 0072gr assessed as reduction in energy-dependent rhodamine 6G efflux in presence of 0.1 M glucose after 25 mins […] relative to control
Candida albicans [31] = assay: Antifungal activity against fluconazole resistant Candida albicans A171 by CLSI protocol based broth microdilution method; format: functional; method in brief: as §3
Candida albicans [32] = assay: Antifungal activity against Candida albicans ATCC 90028 in presence of fluconazole by CLSI protocol based broth microdilution method; format: functional
Candida albicans [33] = assay: Inhibition of ABC efflux pumps in fluconazole susceptible Candida albicans 003gr assessed as reduction in energy-dependent rhodamine 6G efflux in presence of 0.1 M glucose after 25 mins […] relative to control

Row | SMILES | MIC (Candida albicans [1]) [µg/mL] | fractional inhibitory concentration index (FICI) (Candida albicans [2]) | inhibition (Candida albicans [3]) [%] | inhibition (Candida albicans [4]) [%] | inhibition (Candida albicans [5]) [%] | MIC (Candida albicans [6]) [µg/mL] | MIC (Candida albicans [7]) [µg/mL] | inhibition (Candida albicans [8]) [%] | inhibition (Candida albicans [9]) [%] | fractional inhibitory concentration index (FICI) (Candida albicans [10]) | MIC (Candida albicans [11]) [µg/mL] | fractional inhibitory concentration index (FICI) (Candida albicans [12]) | inhibition (Candida albicans [13]) [%] | MIC (Candida albicans [14]) [µg/mL] | fractional inhibitory concentration index (FICI) (Candida albicans [15]) | fractional inhibitory concentration index (FICI) (Candida albicans [16]) | fractional inhibitory concentration index (FICI) (Candida albicans [17]) | fractional inhibitory concentration index (FICI) (Candida albicans [18]) | inhibition (INH) (Candida albicans [19]) | MIC (Candida albicans [20]) [µg/mL] | further results
1 | O=C1NC(c2ccccc2)=CC(c2ccc(C3C=C(c4ccccc4)NC(=O)N3)cc2)N1 (stereo unspecified) | 0.25 to 2 (≈ 0.592 to 4.73 µM) | 0.13 - 0.38 | < 20 | < 20 | < 20 | 0.25 to 2 (≈ 0.592 to 4.73 µM) | 4 to 8 (≈ 9.47 to 18.9 µM) | < 20 | < 20 | 0.031 - 0.25 | 0.25 to 2 (≈ 0.592 to 4.73 µM) | 0.13 - 0.38 | < 20 | 0.25 to 2 (≈ 0.592 to 4.73 µM) | 0.13 - 0.38 | 0.031 - 0.25 | 0.031 | 0.13 - 0.38 | 66 - 99% | 0.25 to 2 (≈ 0.592 to 4.73 µM) | MIC (Candida albicans [21]): 4 to 8 µg/mL (≈ 9.47 to 18.9 µM); inhibition (INH) (Candida albicans [22]): 49 - 94%; fractional inhibitory concentration index (FICI) (Candida albicans [23]): 0.13 - 0.38; fractional inhibitory concentration index (FICI) (Candida albicans [24]): 0.13 - 0.38; MIC (Candida albicans [25]): 0.25 to 2 µg/mL (≈ 0.592 to 4.73 µM); inhibition (Candida albicans [26]): < 20%; fold change (FC) (Candida albicans [27]): 1.5 - 13; MIC (Candida albicans [28]): 0.25 to 2 µg/mL (≈ 0.592 to 4.73 µM); fold change (FC) (Candida albicans [29]): 1.25 - 10; inhibition (Candida albicans [30]): < 20%; MIC (Candida albicans [31]): 4 to 8 µg/mL (≈ 9.47 to 18.9 µM); fractional inhibitory concentration index (FICI) (Candida albicans [32]): 0.13 - 0.38; inhibition (Candida albicans [33]): < 20%
2 | c1ccc(C2=NOC(c3ccc(C4CC(c5ccccc5)=NO4)cc3)C2)cc1 (stereo unspecified) | 2 to 8 (≈ 5.43 to 21.7 µM) | 0.37 - 0.75 | < 20 | < 20 | < 20 | 2 to 8 (≈ 5.43 to 21.7 µM) | 8 to 16 (≈ 21.7 to 43.4 µM) | < 20 | < 20 | 0.532 - 1.02 | 2 to 8 (≈ 5.43 to 21.7 µM) | 0.37 - 0.75 | < 20 | 2 to 8 (≈ 5.43 to 21.7 µM) | 0.37 - 0.75 | 0.532 - 1.02 | 0.532 - 1.02 | 0.37 - 0.75 | 66 - 99% | 2 to 8 (≈ 5.43 to 21.7 µM) | MIC (Candida albicans [21]): 8 to 16 µg/mL (≈ 21.7 to 43.4 µM); inhibition (INH) (Candida albicans [22]): 49 - 94%; fractional inhibitory concentration index (FICI) (Candida albicans [23]): 0.37 - 0.75; fractional inhibitory concentration index (FICI) (Candida albicans [24]): 0.37 - 0.75; MIC (Candida albicans [25]): 2 to 8 µg/mL (≈ 5.43 to 21.7 µM); inhibition (Candida albicans [26]): < 20%; fold change (FC) (Candida albicans [27]): 1.5 - 13; MIC (Candida albicans [28]): 2 to 8 µg/mL (≈ 5.43 to 21.7 µM); fold change (FC) (Candida albicans [29]): 1.25 - 10; inhibition (Candida albicans [30]): < 20%; MIC (Candida albicans [31]): 8 to 16 µg/mL (≈ 21.7 to 43.4 µM); fractional inhibitory concentration index (FICI) (Candida albicans [32]): 0.37 - 0.75; inhibition (Candida albicans [33]): < 20%
